# Results of several laboratories.
# Compare with care: the assays were run in different laboratories.
# Target: Mitogen-activated protein kinase kinase kinase 10 (MAP3K10, Homo sapiens, UniProt Q02779)
Structure (SMILES),test,setting,endpoint,result
Oc1ccc(-c2nc(-c3ccncc3)c(-c3ccc(F)cc3)[nH]2)cc1,cell-free assay,0.5 µM,remaining signal,32.8%
Cn1nc(C(=O)NCc2ccc(C(=O)O)cc2)cc1-c1ccc2[nH]ccc2c1,"cell-free assay, competition with immobilised ligand",0.1 µM,remaining binding,100%
CCCCNc1ncc2c(-c3ccc(F)cc3)nn(C[C@H]3CC[C@H](N)CC3)c2n1,"target engagement in cells, inhibitor, chemoproteomics",20 mM,inhibition,65.4%
COc1cc2c(N3CCN(C(=O)Nc4ccc(OC(C)C)cc4)CC3)ncnc2cc1OCCCN1CCCCC1,cell-free assay,0.5 µM,remaining signal,101%
COc1cc(Cl)c(C(=O)N[C@@H](CN[C@H]2CC[C@@H](N)CC2)Cc2ccc(C#N)cc2)cc1-c1ccc(CN[C@H](C)c2ccc(C)cc2)o1,"enzyme activity, inhibitor",1 µM,remaining activity,97%
CNC(=O)c1cc(Oc2ccc(NC(=O)Nc3ccc(Cl)c(C(F)(F)F)c3)cc2)ccn1,cell-free assay,0.5 µM,remaining signal,104%
Cc1sc(C(=O)NC2COC2)cc1-n1cc(NC(=O)Nc2c(F)cccc2Cl)cn1,"enzyme activity, inhibitor",10 µM,remaining activity,90.8%
c1ccc(CNc2nc(N3CCOc4ccccc43)nc3c2CCCC3)cc1,"target engagement in cells, inhibitor, chemoproteomics",20 mM,inhibition,14.1%
C[C@H](NC(=O)c1cnc2n1[C@](C)(Cc1ccc(C#N)cc1)C(=O)N2c1cc(Cl)c(F)c(Cl)c1)C(=O)NC1(c2ccccn2)CC1,"cell-free assay, competition with immobilised ligand",1 µM,remaining binding,100%
N#CCCc1ccc2c(c1)-c1[nH]c3ccc([N+](=O)[O-])cc3c1CC(=O)N2,cell-free assay,0.5 µM,remaining signal,30%
CC(C)(O)c1cncc(-c2nc3ccc(F)cc3n2C2CC2)c1,"cell-free assay, competition with immobilised ligand",1 µM,remaining binding,100%
CC(C)(C)c1nc2c(s1)c1nc(N)ncc1c1ccc(NS(=O)(=O)c3c(F)cccc3F)c(F)c12,"enzyme activity, inhibitor, radiometric",1 µM,remaining activity,102%
Nc1ncnc2occ(-c3ccc(NC(=O)Nc4cc(C(F)(F)F)ccc4F)cc3)c12,"cell-free assay, inhibitor",20 µM,remaining signal,0%
O=C1NC(c2ccccn2)Sc2ccccc21 (centres unmarked),"cell-free assay, competition with immobilised ligand",1 µM,remaining binding,94%
CCN(CC)CCNC(=O)c1c(C)[nH]c(/C=C2\C(=O)Nc3ccc(F)cc32)c1C,cell-free assay,0.5 µM,remaining signal,104%
CNCc1ccccc1-c1csc([C@@H](C)Nc2nc(C)nc3cc(OC)c(OC)cc23)c1,"cell-free assay, competition with immobilised ligand",1 µM,remaining binding,96%
Cc1ccc(C(=O)Nc2ccc(CN3CCN(C)CC3)c(C(F)(F)F)c2)cc1C#Cc1cnc2cccnn12,"enzyme activity, inhibitor",23.5 nM,remaining activity,69%
